Results taken from ChEMBL document CHEMBL4043064, “Pharmacophore-Based Repositioning of Approved Drugs as Novel Staphylococcus aureus NorA Efflux Pump Inhibitors” (J Med Chem, 2017).
Calls of active or inactive are those of the source. No cut-off for these calls is given here.

Key:
[1] = biological target: T1, Quinolone resistance protein NorA (Staphylococcus aureus) (UniProt P0A0J7); experiment: Inhibition of NorA in Staphylococcus aureus SA1199B harboring GrlA A116E mutant assessed as inhibition of ethidium bromide efflux at 50 uM measured after 5 mins by fluorometric method relative to control
T1 sequence (whole entry): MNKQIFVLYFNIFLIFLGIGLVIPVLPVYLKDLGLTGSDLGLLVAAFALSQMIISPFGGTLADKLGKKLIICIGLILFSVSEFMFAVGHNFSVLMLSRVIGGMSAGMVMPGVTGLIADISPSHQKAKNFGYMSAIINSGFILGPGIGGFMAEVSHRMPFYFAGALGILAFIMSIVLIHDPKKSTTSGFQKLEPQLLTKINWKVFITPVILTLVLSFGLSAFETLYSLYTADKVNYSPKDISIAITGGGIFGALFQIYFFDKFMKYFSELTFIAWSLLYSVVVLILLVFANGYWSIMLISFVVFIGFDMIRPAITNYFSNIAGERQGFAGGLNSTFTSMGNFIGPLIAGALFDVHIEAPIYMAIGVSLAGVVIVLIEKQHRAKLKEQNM
Procedure, shortened: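 S. aureus SA-1199B; test compounds at 50 µM. EtBr loss was measured fluorometrically in their presence and compared with their absence to give percentage reduction in efflux.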

[2] = biological target: T1, Quinolone resistance protein NorA (Staphylococcus aureus); experiment: Inhibition of NorA in Staphylococcus aureus SA1199B harboring GrlA A116E mutant assessed as potentiation of CPX-induced antimicrobial activity up to 100 ug/ml by checkerboard assay
Procedure, shortened: (§1)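 Checkerboard microdilution of compound against CPX, with MICs set by CLSI microdilution. Applies to S. aureus SA-1199B and SA-K2378. Compound alone was tested up to 100 µg/mL. The read-out is fold reduction of the CPX MIC.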

[3] = biological target: T1, Quinolone resistance protein NorA (Staphylococcus aureus); experiment: Inhibition of Staphylococcus aureus SAK2378 norA assessed as potentiation of CPX-induced antimicrobial activity up to 100 ug/ml by checkerboard assay; procedure, shortened: as §1
[4] = biological target: Quinolone resistance protein NorA (Staphylococcus aureus, UniProt P0A0J7, A116E); experiment: Inhibition of NorA in Staphylococcus aureus SA1199B harboring GrlA A116E mutant assessed as inhibition of ethidium bromide efflux after 5 mins by fluorometric method
Procedure, shortened: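 S. aureus SA-1199B; EtBr loss measured fluorometrically, with compound present versus absent, giving percentage reduction in efflux. Increasing inhibitor concentrations were tested, and IC50 was read by inspecting the dose-response plots.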

Structure (SMILES) | inhibition [1] [%] | inhibition [2] | inhibition [3] | IC50 [4] [µM]
CCCc1nn(C)c2c(=O)[nH]c(-c3cc(S(=O)(=O)N4CCN(C)CC4)ccc3OCC)nc12 | 22.9 |  |  | 
CCN(CCCCOC(=O)c1ccc(OC)c(OC)c1)C(C)Cc1ccc(OC)cc1 (centres undefined) | 45.2 |  |  | 
CCCOc1ccc(-c2cc(OCCN(CC)CC)c3ccccc3n2)cc1 |  | Active | Active | 
Cc1ccc(-n2nc(C(C)(C)C)cc2NC(=O)Nc2ccc(OCCN3CCOCC3)c3ccccc23)cc1 | 47 |  |  | 
COC(=O)C1=C(C)NC(C)=C(C(=O)OCCN(C)Cc2ccccc2)C1c1cccc([N+](=O)[O-])c1 (centres undefined) [NICARDIPINE] | 77.1 |  |  | 22.8
CCOC(=O)Nc1ccc2c(c1)N(C(=O)CCN1CCOCC1)c1ccccc1S2 | 23.7 |  |  | 
COC(=O)[C@H]1[C@H]2C[C@@H]3c4[nH]c5cc(OC)ccc5c4CCN3C[C@H]2C[C@@H](OC(=O)c2cc(OC)c(OC)c(OC)c2)[C@@H]1OC |  | Active | Active | 
COc1cc2ncnc(Nc3ccc(F)c(Cl)c3)c2cc1OCCCN1CCOCC1 [GEFITINIB] | 94.2 |  |  | 9.7
Cc1nc(Nc2ncc(C(=O)Nc3c(C)cccc3Cl)s2)cc(N2CCN(CCO)CC2)n1 [DASATINIB] | 95.8 |  |  | 11.5
